Experimental data published in ChEMBL document CHEMBL4725383 (Bioorg Med Chem, 2020).
Activity calls are given as the source filed them. The calls are words filed in the database; no cut-off is given here.

Columns and labels:
[1] = target: T1, Microtubule-associated protein tau (Homo sapiens, UniProt P10636); experiment: Displacement of Bis-ANS from solvent exposed hydrophobic site of non-aggregated human full length recombinant tau-441 expressed in Escherichia coli assessed as reduction in fluorescence intensity at 120 uM incubated for 72 hrs by Bis-ANS fluorescence assay
T1 sequence (P10636 whole entry): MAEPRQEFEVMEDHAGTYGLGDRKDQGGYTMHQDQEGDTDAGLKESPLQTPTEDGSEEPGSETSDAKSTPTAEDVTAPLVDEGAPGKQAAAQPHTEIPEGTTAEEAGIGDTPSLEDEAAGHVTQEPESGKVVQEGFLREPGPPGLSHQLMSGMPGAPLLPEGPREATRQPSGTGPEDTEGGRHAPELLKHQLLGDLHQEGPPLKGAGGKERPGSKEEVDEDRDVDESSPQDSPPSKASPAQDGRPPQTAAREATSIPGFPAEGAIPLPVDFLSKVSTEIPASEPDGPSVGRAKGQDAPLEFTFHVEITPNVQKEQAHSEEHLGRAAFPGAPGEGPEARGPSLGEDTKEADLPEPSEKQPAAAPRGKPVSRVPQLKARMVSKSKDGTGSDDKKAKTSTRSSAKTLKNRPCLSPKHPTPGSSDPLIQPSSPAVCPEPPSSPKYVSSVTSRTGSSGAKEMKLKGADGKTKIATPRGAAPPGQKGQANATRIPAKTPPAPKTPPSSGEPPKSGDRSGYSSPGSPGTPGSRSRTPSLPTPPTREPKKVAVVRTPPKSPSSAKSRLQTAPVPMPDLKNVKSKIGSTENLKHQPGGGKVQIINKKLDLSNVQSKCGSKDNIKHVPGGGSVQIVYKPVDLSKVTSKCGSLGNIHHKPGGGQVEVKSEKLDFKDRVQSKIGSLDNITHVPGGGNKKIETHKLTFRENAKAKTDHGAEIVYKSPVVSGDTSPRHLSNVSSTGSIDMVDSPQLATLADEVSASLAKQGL
In short: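 Competition control: non-aggregated tau441 (909 μg/mL) is held with compound and without heparin for 72 h at 37 °C. It is then mixed with Bis-ANS (100 μM final) for 60 min at room temperature. Fluorescence is read at 25 °C, ex 350 nm, emission 400–600 nm, and loss of 510 nm signal is taken as Bis-ANS displacement from tau hydrophobic sites.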

[2] = target: T1, Microtubule-associated protein tau; experiment: Inhibition of human full length recombinant tau-441 expressed in Escherichia coli assessed as inhibition of heparin-induced beta-sheet formation and protein aggregation by measuring fluorescence intensity at 120 uM incubated for 72 hrs by Proteo-stat fluorescence aggregation assay
In short: (§1)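 Recombinant full-length tau441 (19.8 μM final, 909 μg/mL) is aggregated with heparin (4.95 μM final) in pH 6.8 tau buffer (MES, EGTA, NaCl) for 72 h at 37 °C. Compounds are dissolved in DMSO and added at 5, 40, 120 or 250 μM final. A 10 μL aliquot is mixed 10:1 v/v with Proteostat reagent and read at ex 550/em 600 nm. Triplicates. IC50 comes from a sigmoidal dose-response fit.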

[3] = target: T1, Microtubule-associated protein tau; experiment: Inhibition of human full length recombinant tau-441 expressed in Escherichia coli assessed as inhibition of heparin-induced protein aggregation by measuring reduction in fibrillization by measuring reduction in short and long filaments and fibrillar network formation at 120 uM incubated for 72 hrs by transmission electron microscopy
[4] = target: T1, Microtubule-associated protein tau; experiment: Inhibition of human full length recombinant tau-441 expressed in Escherichia coli assessed as inhibition of heparin-induced protein aggregation by measuring reduction in fluorescence intensity at 5 to 120 uM incubated for 72 hrs by Proteo-stat fluorescence aggregation assay; conditions: dose microM 5-120, time 72.0 hrs; in short: as §1
[5] = target: T1, Microtubule-associated protein tau; experiment: Inhibition of human full length recombinant tau-441 expressed in Escherichia coli assessed as inhibition of heparin-induced protein aggregation by measuring fluorescence intensity at 120 uM incubated for 72 hrs by Bis-ANS fluorescence assay
In short: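 Tau441 (19.8 μM) with heparin (4.95 μM) and compound (120 μM) in DMSO/tau buffer pH 6.8 is aged 72 h at 37 °C. A 10 μL aliquot gets Bis-ANS (100 μM final, from stock in 20 mM Tris pH 7.4) for 60 min at room temperature. Emission is scanned 400–600 nm at 25 °C (ex 350 nm) and the 510 nm intensity is taken. Triplicate measurements.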

[6] = target: T1, Microtubule-associated protein tau; experiment: Inhibition of human full length recombinant tau-441 expressed in Escherichia coli assessed as inhibition of heparin-induced protein aggregation by measuring reduction in fluorescence intensity incubated for 72 hrs by Proteo-stat fluorescence aggregation assay
[7] = Inhibition of N-terminal His6-tagged human tau K18deltaK280 mutant assessed as inhibition of protein aggregation

Row | inhibition [1] | Activity [2] | inhibition [3] | inhibition [4] | Activity [5] | IC50 ([6]; read-out: IC50) | IC50 [6] | inhibition [5] | SMILES | IC50 [7]
1 | 95% | 1000 a.u. | Active | Active | 400 a.u. | – | – | – | CN(C)c1ccc2nc3ccc(=[N+](C)C)cc-3sc2c1 | –
2 | Active | 1000 a.u. | Active | Active | 1000 a.u. | 21 µM | – | – | CCCN(CCN1CCN(c2ccc(-c3ccc(O)c(O)c3)cc2)CC1)[C@H]1CCc2nc(N)sc2C1 | –
3 | inactive | 9000 a.u. | inactive | inactive | – | – | Not Active | inactive | CCCN(CCN1CCN(c2ccc(-c3ccccc3)cc2)CC1)[C@H]1CCc2nc(N)sc2C1 | –
4 | – | – | – | – | – | – | – | – | O=C(O[C@@H]1Cc2c(O)cc(O)cc2O[C@@H]1c1cc(O)c(O)c(O)c1)c1cc(O)c(O)c(O)c1 [EPIGALOCATECHIN GALLATE] | > 200 µM
5 | Active | 1000 a.u. | Active | Active | 1500 a.u. | 25 µM | – | – | CCCN(CCN1CCN(c2ccc(-c3ccc(O)c(O)c3)cc2)CC1)[C@H]1CCc2c(O)cccc2C1 | –
6 | inactive | 7000 a.u. | inactive | inactive | – | – | Not Active | inactive | CCCN(CCN1CCN(c2ccc3[nH]c4ccccc4c3c2)CC1)[C@H]1CCc2nc(N)sc2C1 | –
